# Test results taken from ChEMBL document CHEMBL3259621, “Novel merosesquiterpene exerts a potent antitumor activity against breast cancer cells in vitro and in vivo” (Eur J Med Chem, 2014).
# The source made the active and inactive calls. No cut-off for these calls is given here.
# How the values were obtained:
# MCF7 [1] = test: Induction of apoptosis in human MCF7 cells assessed as late apoptotic cells at 3 uM after 48 hrs by annexin V staining-based flow cytometry (reference value: 3.24 %); assay type: functional
# MCF7 [2] = test: Cytotoxicity against human MCF7 cells assessed as reduction in cell viability at 2 uM after 3 days by SRB assay relative to control; assay type: functional
# Outline: (§1)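 MCF-7 seeded at high density (5 × 10⁴/cm²) and treated at 24 h with compound for 3 days, with or without 20 mM NAC. Viable cells quantified by sulforhodamine B staining, OD 492 nm. Viability reduction expressed versus untreated controls.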
# MCF7 [3] = test: Induction of apoptosis in human MCF7 cells assessed as increase in PARP cleavage at 2 uM after 4 to 24 hrs by Western blotting analysis relative to control; assay type: functional, cell-based
# Outline: (§2)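 MCF-7 seeded at 5 × 10⁴/cm² and exposed at 24 h to 2 µM compound for 0, 4, 8, 16 and 24 h. Lysates separated on 12% SDS gels, transferred to nitrocellulose, blocked in 5% milk. Primary antibodies applied overnight at 4 °C, then secondary 1 h at room temperature. Detection by ECL chemiluminescence with β-actin as loading reference.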
# [4] = Cytotoxicity against mouse E0771 cells after 3 days by SRB assay; assay type: functional, cell-based; conditions: E0771, 72 h
# Outline: (§3)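 Cells seeded at 5 × 10³ cells/cm² in quadruplicate and, after 24 h, treated with increasing concentrations for 3 days. Compounds diluted from DMSO stock, final DMSO <0.1% v/v. Cells were fixed with cold 10% TCA, stained with 0.4% sulforhodamine B in 1% acetic acid, and dye solubilised in 10 mM Tris-base pH 10.5. OD read at 492 nm. IC50 obtained by linear interpolation on a semi-log dose-response curve.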
# Mus musculus = test: Toxicity in C57BL/6 mouse allografted with mouse E0771 cells assessed as survival at 5 to 15 mg/kg, po; assay type: organism-based; design: dose 5-15 mg/kg, route oral; conditions: in vivo
# Outline: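 C57BL/6 mice (10 per group) injected subcutaneously in the right side with 1 × 10⁶ E0771 cells. At day 9, with tumours at 75 mm³, mice were randomised to oral vehicle (1% methylcellulose) or 5, 10 or 15 mg/kg on six occasions. Animals were monitored to day 42 for survival and for signs of toxicity such as hair loss or diarrhoea.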
# MCF7 [5] = test: Cell cycle arrest in human MCF7 cells assessed as accumulation at […] phase at 2 uM after 48 hrs by propidium iodide/RNAse staining-based FACS analysis (reference value: 8.02 %); assay type: functional
# MCF7 [6] = test: Induction of apoptosis in human MCF7 cells assessed as increase in beta-cadenin expression at 1 to 2 uM after 48 hrs by FACS analysis; assay type: functional, cell-based
# Outline: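 MCF-7 seeded at 5 × 10⁴/cm² and treated at 24 h with 1 or 2 µM compound for 48 h. Labelled with fluorochrome-conjugated anti-E-cadherin or anti-β-catenin antibody for 30 min at 4 °C in the dark, washed in PBS. Mean fluorescence intensity measured by FACScan flow cytometry.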
# MCF7 [7] = test: Cell cycle arrest in human MCF7 cells assessed as accumulation at […] phase at 1 uM after 48 hrs by propidium iodide/RNAse staining-based FACS analysis (reference value: 8.02 %); assay type: functional
# MCF7 [8] = test: Induction of apoptosis in human MCF7 cells assessed as late apoptotic cells at 1 uM after 48 hrs by annexin V staining-based flow cytometry (reference value: 3.24 %); assay type: functional
# HT-29 = test: Cytotoxicity against human HT-29 cells after 3 days by SRB assay; assay type: functional, cell-based; conditions: HT-29, 72 h; outline: as §3
# MCF7 [9] = test: Cell cycle arrest in human MCF7 cells assessed as accumulation at G0-G1 phase after 24 hrs by propidium iodide/RNAse staining-based FACS analysis; assay type: functional
# MCF7 [10] = test: Cell cycle arrest in human MCF7 cells assessed as accumulation at G2-M phase at 3 uM after 24 hrs by propidium iodide/RNAse staining-based FACS analysis (reference value: 8.20 %); assay type: functional
# [11] = Therapeutic index, ratio of IC50 for human MCF10A cells to IC50 for human MDA-MB-231 cells; assay type: cell-based, MCF-10A; conditions: MCF10A cells versus MDA-MB-231 cells, read-out: Ratio IC50
# MCF7 [12] = test: Induction of apoptosis in human MCF7 cells assessed as reduction in c-myc expression at 2 uM after 16 hrs by Western blotting analysis relative to control; assay type: functional; design: scale not given: the % may be the effect or the level left; outline: as §2
# SW480 = test: Cytotoxicity against human SW480 cells after 3 days by SRB assay; assay type: functional, cell-based; conditions: SW480, 72 h; outline: as §3
# MCF7 [13] = test: Cell cycle arrest in human MCF7 cells assessed as accumulation at G0-G1 phase at 1 uM after 24 hrs by propidium iodide/RNAse staining-based FACS analysis (reference value: 42.34 %); assay type: functional
# MCF7 [14] = test: Induction of apoptosis in human MCF7 cells assessed as reduction in cyclin B1 protein expression at 2 uM by Western blotting analysis; assay type: functional, cell-based; outline: as §2
# MCF7 [15] = test: Induction of apoptosis in human MCF7 cells assessed as reduction in c-myc expression at 2 uM after 24 hrs by Western blotting analysis relative to control; assay type: functional; design: scale not given: the % may be the effect or the level left; outline: as §2
# [16] = Therapeutic index, ratio of IC50 for human CCD-18Co cells to IC50 for human RKO cells; assay type: cell-based; conditions: CCD-18Co cells versus RKO cells, read-out: Ratio IC50
# MCF7 [17] = test: Cytotoxicity against human MCF7 cells assessed as reduction in cell viability at 1 uM after 3 days by SRB assay relative to control; assay type: functional; outline: as §1
# MCF7 [18] = test: Induction of apoptosis in human MCF7 cells assessed as reduction in total pRb protein expression at 2 uM after 16 hrs by Western blotting analysis relative to control; assay type: functional; design: scale not given: the % may be the effect or the level left
# Outline: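 MCF-7 seeded at 5 × 10⁴ cells/cm², exposed after 24 h to 2 µM for 0, 4, 8, 16 and 24 h. Lysed in SDS sample buffer, run on 12% acrylamide gels, transferred to nitrocellulose and blocked with 5% milk. Primary antibodies overnight at 4 °C (total or phospho-pRb, β-actin), secondary 1 h at room temperature, ECL chemiluminescence detection.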
# MCF7 [19] = test: Cytotoxicity against human MCF7 cells assessed as reduction in cell viability after 3 days by SRB assay; assay type: functional, cell-based; outline: as §1
# [20] = Cytotoxicity against human CCD-18Co cells after 3 days by SRB assay; assay type: cell-based; conditions: 72 h; outline: as §3
# [21] = biological target: Mitogen-activated protein kinase; ERK1/ERK2 (Homo sapiens) (UniProt P27361+P28482); test: Increase of p44/42 MAPK phosphorylation in human MCF7 cells at 2 uM after 4 to 24 hrs by Western blotting analysis relative to control; assay type: cell-based; outline: as §2
# Sequence of Mitogen-activated protein kinase; ERK1/ERK2 (Homo sapiens) (P27361 whole entry, looked up): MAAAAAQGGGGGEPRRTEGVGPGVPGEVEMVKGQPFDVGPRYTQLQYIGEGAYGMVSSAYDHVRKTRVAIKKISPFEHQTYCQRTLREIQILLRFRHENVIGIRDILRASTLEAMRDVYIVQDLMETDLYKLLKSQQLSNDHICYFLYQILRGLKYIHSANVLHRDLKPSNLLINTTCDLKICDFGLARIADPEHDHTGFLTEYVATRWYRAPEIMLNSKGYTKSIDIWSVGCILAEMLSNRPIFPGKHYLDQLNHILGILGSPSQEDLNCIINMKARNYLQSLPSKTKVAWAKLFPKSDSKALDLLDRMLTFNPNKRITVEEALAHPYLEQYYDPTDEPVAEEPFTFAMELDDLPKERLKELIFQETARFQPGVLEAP
# Sequence of Mitogen-activated protein kinase; ERK1/ERK2 (Homo sapiens) (P28482 whole entry, looked up): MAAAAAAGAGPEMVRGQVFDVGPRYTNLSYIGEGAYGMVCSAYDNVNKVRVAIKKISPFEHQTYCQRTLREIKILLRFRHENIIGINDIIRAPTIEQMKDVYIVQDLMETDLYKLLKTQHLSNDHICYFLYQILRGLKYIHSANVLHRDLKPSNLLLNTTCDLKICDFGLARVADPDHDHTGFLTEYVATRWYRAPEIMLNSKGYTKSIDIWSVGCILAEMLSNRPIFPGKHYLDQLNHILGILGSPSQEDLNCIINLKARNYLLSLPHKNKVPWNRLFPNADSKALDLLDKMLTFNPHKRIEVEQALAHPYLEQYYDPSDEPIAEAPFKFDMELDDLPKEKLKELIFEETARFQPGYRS
# [22] = Therapeutic index, ratio of IC50 for human MCF10A cells to IC50 for mouse E0771 cells; assay type: cell-based, MCF-10A; conditions: MCF10A cells versus E0771 cells, read-out: Ratio IC50
# [23] = Therapeutic index, ratio of IC50 for human CCD-18Co cells to IC50 for human HT-29 cells; assay type: cell-based; conditions: CCD-18Co cells versus HT-29 cells, read-out: Ratio IC50
# MCF7 [24] = test: Cytotoxicity against human MCF7 cells assessed as reduction in cell viability at 3 uM after 3 days by SRB assay relative to control; assay type: functional; outline: as §1
# [25] = Therapeutic index, ratio of IC50 for human CCD-18Co cells to IC50 for human T84 cells; assay type: cell-based, T84; CCD-18Co; conditions: CCD-18Co cells versus T84 cells, read-out: Ratio IC50
smiles,measurement,setting,value
C=C1CC[C@@H]2[C@](C)(CCC[C@]2(C)C(=O)OC)[C@H]1Cc1c(C)ccc2c1C(=O)C=CC2=O,Activity,MCF7 [1],9.5%
same,viability,MCF7 [2],46.09%
same,Activity,MCF7 [3],Active
same,IC50,[4],0.39 µM
same,Activity,Mus musculus,Non-toxic
same,Activity,MCF7 [5],31.09%
same,Activity,MCF7 [6],Active
same,Activity,MCF7 [7],15.56%
same,Activity,MCF7 [8],9.63%
same,IC50,HT-29,1.97 µM
same,Activity,MCF7 [9],Dose-dependent effect
same,Activity,MCF7 [10],5.08%
same,selectivity ratio,[11],6.85
same,Activity,MCF7 [12],50%
same,IC50,SW480,0.92 µM
same,Activity,MCF7 [13],51.4%
same,Activity,MCF7 [14],Active
same,Activity,MCF7 [15],80%
same,selectivity ratio,[16],0.56
same,viability,MCF7 [17],90.21%
same,Activity,MCF7 [18],90%
same,Activity,MCF7 [19],Dose-dependent effect
same,IC50,[20],0.33 µM
same,Activity,[21],Active
same,selectivity ratio,[22],8.08
same,selectivity ratio,[23],0.17
same,viability,MCF7 [24],23.26%
same,selectivity ratio,[25],0.59
